What all share (assay type): cell-based
One assay deals with T1, Adenosine receptor A3 (Homo sapiens, UniProt P0DMS8).
T1 sequence (P0DMS8 whole entry): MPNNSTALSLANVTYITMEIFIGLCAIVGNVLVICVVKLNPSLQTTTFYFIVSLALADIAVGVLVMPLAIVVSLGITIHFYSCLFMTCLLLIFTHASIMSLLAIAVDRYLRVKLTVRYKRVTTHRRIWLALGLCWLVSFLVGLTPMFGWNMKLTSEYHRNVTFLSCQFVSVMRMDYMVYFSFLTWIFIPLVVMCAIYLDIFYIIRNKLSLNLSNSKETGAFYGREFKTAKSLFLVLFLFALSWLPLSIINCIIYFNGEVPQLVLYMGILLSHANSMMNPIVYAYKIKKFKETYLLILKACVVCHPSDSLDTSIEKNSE
The assay can be described thus: Displacement of [125I]AB-MECA from human adenosine A3 receptor expressed in CHO cells. In short, it runs like this: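 Five displacer concentrations, each in triplicate. IC50 by nonlinear regression, converted to Ki with Cheng-Prusoff. Means ± SEM of four separate assays.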

In the next assay the target is T2, Adenosine receptor A1 (Homo sapiens, UniProt P30542).
T2 sequence (P30542 whole entry): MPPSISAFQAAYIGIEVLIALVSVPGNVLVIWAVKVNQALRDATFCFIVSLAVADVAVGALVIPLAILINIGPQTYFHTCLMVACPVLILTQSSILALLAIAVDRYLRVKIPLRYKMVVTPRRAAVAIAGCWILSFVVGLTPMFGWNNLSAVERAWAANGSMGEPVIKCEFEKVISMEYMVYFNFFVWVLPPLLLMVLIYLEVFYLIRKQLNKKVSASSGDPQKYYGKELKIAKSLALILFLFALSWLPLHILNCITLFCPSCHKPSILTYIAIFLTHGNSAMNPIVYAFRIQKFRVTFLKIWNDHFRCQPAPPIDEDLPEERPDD
In words: Displacement of [3H]DPCPX from human adenosine A1 receptor expressed in CHO cells. In short, it runs like this: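 Five concentrations in triplicate. IC50 by nonlinear regression, converted to Ki with Cheng-Prusoff. Means ± SEM of four assays.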
On the technique in general: Displacement assays read how much labelled ligand stays bound in the presence of the test substance.

The target of assay [1] is T3, Adenosine receptor A2a (Homo sapiens, UniProt P29274). The assay can be described thus: Displacement of [3H]NECA from human adenosine A2A receptor expressed in CHO cells.
T3 sequence (P29274 whole entry): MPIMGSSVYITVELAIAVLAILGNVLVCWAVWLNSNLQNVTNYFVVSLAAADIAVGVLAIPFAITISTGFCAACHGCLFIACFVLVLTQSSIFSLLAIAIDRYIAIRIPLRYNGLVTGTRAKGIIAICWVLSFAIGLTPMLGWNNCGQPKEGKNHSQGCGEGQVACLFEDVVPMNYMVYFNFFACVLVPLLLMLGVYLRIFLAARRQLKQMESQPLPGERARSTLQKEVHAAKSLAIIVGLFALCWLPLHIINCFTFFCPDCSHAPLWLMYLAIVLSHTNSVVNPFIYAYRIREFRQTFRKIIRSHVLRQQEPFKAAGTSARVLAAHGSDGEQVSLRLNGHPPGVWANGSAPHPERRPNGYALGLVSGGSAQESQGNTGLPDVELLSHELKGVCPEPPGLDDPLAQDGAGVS
The target of assay [2] is T3, Adenosine receptor A2a. In words: Displacement of [3H]NECA from human adenosine A2A receptor expressed in CHO cells at 10 uM.
Assay [3] addresses T4, Adenosine receptor A1 (Homo sapiens) (UniProt P30542).
T4 sequence (whole entry): T2 sequence (P30542 whole entry)
The assay can be described thus: Displacement of [3H]DPCPX from human adenosine A1 receptor expressed in CHO cells at 10 uM.

Assay [4] addresses T5, Adenosine receptor A3 (Homo sapiens) (UniProt P0DMS8).
T5 sequence (whole entry): T1 sequence (P0DMS8 whole entry)
In words: Displacement of [125I]AB-MECA from human adenosine A3 receptor expressed in CHO cells at 1 uM.

The Ki is the equilibrium dissociation constant of an inhibitor or competing ligand from its target. A higher Ki goes with weaker binding. Consider `COc1cccc(-n2cc3c(n2)c(N)nc2ccccc23)c1`, for which the inhibition constant Ki on Adenosine receptor A3 was found to be 229 nM; at Adenosine receptor A1 it was 32 nM; on Adenosine receptor A2a [1], 486 nM.

In turn, `Cc1ccc(-n2cc3c(n2)c(NC(=O)C(c2ccccc2)c2ccccc2)nc2ccccc23)cc1` came in with a Ki at Adenosine receptor A3 of 11.5 nM. The Activity at Adenosine receptor A2a [2] came to 3%; in assay [3], 32%.

In turn, `O=c1[nH]c2ccccc2c2cn(-c3ccccc3)nc12` gave an Activity on Adenosine receptor A2a [2] of 43%. This compound also came in with a Ki at Adenosine receptor A1 of 203 nM.

On to `COc1ccc(-n2cc3c(n2)c(NC(=O)NCc2ccccc2)nc2ccccc23)cc1`, for which the Activity at Adenosine receptor A2a [2] worked out at 0%; in assay [3] it was 43%; in assay [4] it was 40%.

As to `Cc1ccc(-n2cc3c(n2)c(NC(=O)Cc2ccccc2)nc2ccccc23)cc1`, the Ki at Adenosine receptor A3 was found to be 5.6 nM. The figures for the Activity (on Adenosine receptor A2a [2]; in assay [3]) were 21% and 55%, respectively.

Regarding `CC(=O)Nc1nc2ccccc2c2cn(-c3ccccc3)nc12`, the Activity on Adenosine receptor A2a [2] was 3%; in assay [3], 0%.

On Adenosine receptor A2a [2], `COc1ccc(-n2cc3c(n2)c(=O)[nH]c2ccccc23)cc1` gave an Activity of 25%. The compound also showed a Ki on Adenosine receptor A1 of 176 nM.

`O=c1[nH]c2ccccc2c2cn(Cc3ccccc3)nc12` came in with a Ki on Adenosine receptor A3 of 74.5 nM. For the same compound, the Activity on Adenosine receptor A2a [2] was 32%; in assay [3], 8%.

Regarding `Cc1cccc(-n2cc3c(n2)c(NC(=O)NCc2ccccc2)nc2ccccc23)c1`, the Ki at Adenosine receptor A3 was found to be 3.35 nM; at Adenosine receptor A1 it was 6800 nM. Besides, at Adenosine receptor A2a [2], the Activity came to 20%.

Take `Cc1cccc(-n2cc3c(n2)c(NC(=O)C(c2ccccc2)c2ccccc2)nc2ccccc23)c1`: the Ki at Adenosine receptor A3 was 14 nM; on Adenosine receptor A1, 559 nM. In addition, the Activity at Adenosine receptor A2a [2] stood at 4%.

In the case of `COc1ccc(-n2cc3c(n2)c(NC(C)=O)nc2ccccc23)cc1`, the Ki on Adenosine receptor A3 amounted to 102 nM; on Adenosine receptor A1 it was 2880 nM. Moreover, on Adenosine receptor A2a [2], the Activity stood at 0%.

Regarding `Cc1cccc(-n2cc3c(n2)c(N)nc2ccccc23)c1`, the results for the Ki on Adenosine receptor A1 and on Adenosine receptor A2a [1] were 21 nM and 228 nM, respectively.

`COc1cccc(-n2cc3c(n2)c(=O)[nH]c2ccccc23)c1`: the Ki at Adenosine receptor A3 was 7.3 nM; at Adenosine receptor A1, 14 nM. The compound also yielded an Activity at Adenosine receptor A2a [2] of 52%.

Consider `O=C(NCc1ccccc1)Nc1nc2ccccc2c2cn(-c3ccccc3)nc12`, for which the Activity at Adenosine receptor A2a [2] was determined as 3%; in assay [3], 0%.

Take `Cc1ccc(-n2cc3c(n2)c(N(C(=O)c2ccccc2)C(=O)c2ccccc2)nc2ccccc23)cc1`: on Adenosine receptor A3, the Ki was 30 nM. Moreover, the Activity at Adenosine receptor A2a [2] came to 0%; in assay [3] it was 32%.

As to `O=C(Cc1ccccc1)Nc1nc2ccccc2c2cn(-c3ccccc3)nc12`, the Activity was 15% on Adenosine receptor A2a [2] and 5% in assay [3].

For the compound `COc1ccc(-n2cc3c(n2)c(NC(=O)Cc2ccccc2)nc2ccccc23)cc1`, the Ki on Adenosine receptor A3 worked out at 4.5 nM; at Adenosine receptor A1, 201 nM. Also, the Activity on Adenosine receptor A2a [2] was found to be 51%.

Consider `Cc1ccc(-n2cc3c(n2)c(N)nc2ccccc23)cc1`, for which the Ki came out at 45 nM on Adenosine receptor A1 and 329 nM on Adenosine receptor A2a [1].

As for `COc1ccc(-n2cc3c(n2)c(NC(=O)c2ccccc2)nc2ccccc23)cc1`, the figures for the Ki at Adenosine receptor A3 and at Adenosine receptor A1 were 3.4 nM and 250 nM, respectively. This compound returned an Activity at Adenosine receptor A2a [2] of 39%.

`CC(=O)Nc1nc2ccccc2c2cn(-c3ccc(C)cc3)nc12`: the Ki at Adenosine receptor A3 amounted to 123 nM; at Adenosine receptor A1, 455 nM; on Adenosine receptor A2a [1], 1500 nM.

On Adenosine receptor A2a [2], `Cc1cccc(-n2cc3c(n2)c(=O)[nH]c2ccccc23)c1` returned an Activity of 46%. For the same compound, the Ki on Adenosine receptor A1 turned out to be 12 nM.

Turning to `CC(=O)Nc1nc2ccccc2c2cn(-c3cccc(C)c3)nc12`, the results for the Ki at Adenosine receptor A3 and on Adenosine receptor A1 were 31 nM and 203 nM, respectively. For the same compound, at Adenosine receptor A2a [2], the Activity was found to be 10%.

With `O=C(Nc1nc2ccccc2c2cn(-c3ccccc3)nc12)c1ccccc1`, the Activity on Adenosine receptor A2a [2] worked out at 9%; in assay [3], 0%.

Regarding `COc1ccc(-n2cc3c(n2)c(N)nc2ccccc23)cc1`, the affinity on Adenosine receptor A1, expressed as Ki, was 40 nM.

As for `COc1ccc(-n2cc3c(n2)c(NC(=O)C(c2ccccc2)c2ccccc2)nc2ccccc23)cc1`, affinity on Adenosine receptor A3 was put at a Ki of 9 nM. The Activity worked out at 0% on Adenosine receptor A2a [2] and 47% in assay [3].

At Adenosine receptor A1, `Nc1nc2ccccc2c2cn(-c3ccccc3)nc12` gave a Ki of 659 nM.

`Cc1ccc(-n2cc3c(n2)c(=O)[nH]c2ccccc23)cc1` yielded an Activity on Adenosine receptor A2a [2] of 44%. The same compound came in with a Ki on Adenosine receptor A1 of 29 nM.

With `Cc1cccc(-n2cc3c(n2)c(NC(=O)c2ccccc2)nc2ccccc23)c1`, the Ki worked out at 4.3 nM on Adenosine receptor A3, 57 nM at Adenosine receptor A1 and 2860 nM at Adenosine receptor A2a [1].

On to `O=c1[nH]c2ccccc2c2cn(-c3ccc([N+](=O)[O-])cc3)nc12`, for which the Ki was 85.5 nM on Adenosine receptor A3 and 357 nM on Adenosine receptor A1. Further, the Activity at Adenosine receptor A2a [2] stood at 0%.

Turning to `Cc1cccc(-n2cc3c(n2)c(NC(=O)Cc2ccccc2)nc2ccccc23)c1`, the Ki on Adenosine receptor A3 turned out to be 3.9 nM; at Adenosine receptor A1, 60 nM. Moreover, the Activity on Adenosine receptor A2a [2] was found to be 24%.

Compound `Cc1cccc(-n2cc3c(n2)c(N(C(=O)c2ccccc2)C(=O)c2ccccc2)nc2ccccc23)c1` came in with an inhibition constant Ki at Adenosine receptor A3 of 23.2 nM. In addition, the figures for the Activity (on Adenosine receptor A2a [2]; in assay [3]) were 20% and 42%, respectively.

Regarding `Cc1ccc(-n2cc3c(n2)c(NC(=O)c2ccccc2)nc2ccccc23)cc1`, the Ki at Adenosine receptor A3 came out at 4.4 nM; on Adenosine receptor A1, 629 nM. In addition, the Activity at Adenosine receptor A2a [2] was determined as 26%.

With `Cc1ccc(-n2cc3c(n2)c(NC(=O)NCc2ccccc2)nc2ccccc23)cc1`, on Adenosine receptor A3, the Ki came to 257 nM. Further, the Activity is 39% at Adenosine receptor A2a [2] and 5% in assay [3].

Compound `O=C(c1ccccc1)N(C(=O)c1ccccc1)c1nc2ccccc2c2cn(-c3ccccc3)nc12` showed a Ki at Adenosine receptor A3 of 6.1 nM. In addition, the Activity (on Adenosine receptor A2a [2]; in assay [3]) was 0% throughout.

Source of the values: ChEMBL document CHEMBL1148732, “New 2-arylpyrazolo[3,4-c]quinoline derivatives as potent and selective human A3 adenosine receptor antagonists. Synthesis, pharmacological evaluation, and ligand-receptor modeling studies” (J Med Chem, 2007).
